Reference: ChEMBL document CHEMBL4402598, “Design and Synthesis of Bitopic 2-Phenylcyclopropylmethylamine (PCPMA) Derivatives as Selective Dopamine D3 Receptor Ligands” (J Med Chem, 2020)

Assays:
[1] = Cmax in ICR mouse at 10 mg/kg, po by LC-MS/MS analysis; type: ADME, organism-based; design: dose 10 mg/kg, route oral; conditions: in vivo
How it was run: (§1)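 Male ICR mice (6-8 weeks, ~25 g) dosed with compound dissolved in saline, 5 mg/kg iv or 10 mg/kg po, nine animals per group. Samples stored at -80 °C; drug quantified by LC-MS/MS.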

[2] = target: D(1A) dopamine receptor (Homo sapiens, UniProt P21728); experiment: Displacement of [3H]-SCH23390 from recombinant human D1 receptor transiently expressed in HEKT cell membranes measured after 90 mins by microbeta scintillation counting method
Sequence of D(1A) dopamine receptor (P21728 whole entry): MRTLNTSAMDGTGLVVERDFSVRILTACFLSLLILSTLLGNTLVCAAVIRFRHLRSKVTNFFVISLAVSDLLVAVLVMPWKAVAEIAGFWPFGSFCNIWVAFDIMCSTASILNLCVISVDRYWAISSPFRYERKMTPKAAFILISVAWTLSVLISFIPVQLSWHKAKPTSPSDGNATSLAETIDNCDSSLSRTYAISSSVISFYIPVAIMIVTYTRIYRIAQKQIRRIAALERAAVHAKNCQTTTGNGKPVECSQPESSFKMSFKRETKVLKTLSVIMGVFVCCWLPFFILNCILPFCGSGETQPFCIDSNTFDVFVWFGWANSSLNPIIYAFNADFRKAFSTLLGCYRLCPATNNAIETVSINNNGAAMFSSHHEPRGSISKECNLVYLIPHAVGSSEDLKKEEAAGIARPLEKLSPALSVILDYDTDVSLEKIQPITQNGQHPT

[3] = target: D(2) dopamine receptor (Homo sapiens, UniProt P14416); experiment: Displacement of [3H]-N-methylspiperone from recombinant human D2 receptor stably expressed in fibroblast cell membranes measured after 90 mins by microbeta scintillation counting method
Sequence of D(2) dopamine receptor (P14416 whole entry): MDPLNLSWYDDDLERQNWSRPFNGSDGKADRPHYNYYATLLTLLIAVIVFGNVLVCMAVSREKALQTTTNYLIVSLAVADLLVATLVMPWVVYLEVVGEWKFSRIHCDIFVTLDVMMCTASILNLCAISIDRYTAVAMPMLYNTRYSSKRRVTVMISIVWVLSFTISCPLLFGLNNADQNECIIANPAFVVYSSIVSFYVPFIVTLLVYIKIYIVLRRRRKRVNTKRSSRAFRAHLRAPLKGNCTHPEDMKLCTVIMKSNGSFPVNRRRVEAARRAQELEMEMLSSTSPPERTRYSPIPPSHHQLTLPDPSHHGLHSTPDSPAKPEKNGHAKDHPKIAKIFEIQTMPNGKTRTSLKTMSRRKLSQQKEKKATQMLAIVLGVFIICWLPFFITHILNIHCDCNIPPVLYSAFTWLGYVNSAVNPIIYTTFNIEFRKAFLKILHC

[4] = target: T1, D(4) dopamine receptor (Homo sapiens, UniProt P21917); experiment: Displacement of [3H]-N-methylspiperone from recombinant human D4 receptor stably expressed in HEK cell membranes measured after 90 mins by microbeta scintillation counting method
T1 sequence (P21917 whole entry): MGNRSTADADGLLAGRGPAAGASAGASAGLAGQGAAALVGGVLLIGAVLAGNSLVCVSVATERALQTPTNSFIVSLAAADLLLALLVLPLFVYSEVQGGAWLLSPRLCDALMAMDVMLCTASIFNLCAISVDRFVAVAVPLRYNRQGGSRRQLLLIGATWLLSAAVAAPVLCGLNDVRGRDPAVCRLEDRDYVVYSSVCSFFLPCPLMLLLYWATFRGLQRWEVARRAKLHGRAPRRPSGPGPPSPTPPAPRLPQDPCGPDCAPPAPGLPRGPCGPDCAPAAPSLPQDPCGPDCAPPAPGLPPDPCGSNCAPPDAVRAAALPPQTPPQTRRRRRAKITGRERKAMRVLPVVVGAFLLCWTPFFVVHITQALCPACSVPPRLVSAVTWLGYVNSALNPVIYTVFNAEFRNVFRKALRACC

[5] = target: D(1B) dopamine receptor (Homo sapiens, UniProt P21918); experiment: Displacement of [3H]-SCH23390 from recombinant human D5 receptor transiently expressed in HEKT cell membranes measured after 90 mins by microbeta scintillation counting method
Sequence of D(1B) dopamine receptor (P21918 whole entry): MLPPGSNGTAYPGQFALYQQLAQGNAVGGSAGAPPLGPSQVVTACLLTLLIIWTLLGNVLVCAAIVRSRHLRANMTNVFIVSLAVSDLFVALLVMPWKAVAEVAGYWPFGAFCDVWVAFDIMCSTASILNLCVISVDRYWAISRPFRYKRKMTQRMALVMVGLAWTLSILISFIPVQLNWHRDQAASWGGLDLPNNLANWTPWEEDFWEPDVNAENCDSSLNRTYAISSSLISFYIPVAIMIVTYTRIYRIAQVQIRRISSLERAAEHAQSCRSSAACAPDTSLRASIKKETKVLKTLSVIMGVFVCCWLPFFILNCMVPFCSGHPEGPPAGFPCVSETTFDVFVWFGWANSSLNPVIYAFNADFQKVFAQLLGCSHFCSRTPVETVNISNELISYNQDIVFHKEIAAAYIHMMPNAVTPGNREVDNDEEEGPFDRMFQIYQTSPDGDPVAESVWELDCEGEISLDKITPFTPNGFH

[6] = target: T2, 5-hydroxytryptamine receptor 2C (Homo sapiens, UniProt P28335); experiment: Displacement of [3H]-Mesulergine from recombinant human 5HT2C receptor expressed in HEKT cell membranes measured after 90 mins by microbeta scintillation counting method
T2 sequence (P28335 whole entry): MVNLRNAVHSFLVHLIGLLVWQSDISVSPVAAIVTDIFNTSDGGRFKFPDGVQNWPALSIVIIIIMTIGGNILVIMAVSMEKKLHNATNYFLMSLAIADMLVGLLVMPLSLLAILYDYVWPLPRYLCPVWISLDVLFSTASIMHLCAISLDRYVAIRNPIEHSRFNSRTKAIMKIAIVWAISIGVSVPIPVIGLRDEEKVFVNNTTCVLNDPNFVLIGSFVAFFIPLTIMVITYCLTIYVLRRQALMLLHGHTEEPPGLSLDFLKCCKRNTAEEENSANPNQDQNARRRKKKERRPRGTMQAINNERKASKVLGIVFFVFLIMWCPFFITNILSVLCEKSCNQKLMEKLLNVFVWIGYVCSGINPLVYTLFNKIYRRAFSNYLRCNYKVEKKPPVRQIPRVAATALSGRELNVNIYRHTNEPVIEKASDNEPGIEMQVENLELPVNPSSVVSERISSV

[7] = target: T2, 5-hydroxytryptamine receptor 2C; experiment: Antagonist activity at human 5HT2C receptor stably expressed in HEK293 cells co-expressing Gq assessed as inhibition of 5-HT-induced calcium mobilization preincubated for 15 mins followed by 5-HT addition and measured at 1 sec interval for 60 secs by Fluo-4 calcium dye based FLIPR assay; type: functional, cell-based
How it was run: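 5-HT2C stably transfected HEK293 cells, loaded with Fluo-4 Direct (HBSS, 20 mM HEPES pH 7.4, 2.5 mM probenecid; 50 min 37 °C, 10 min room temperature). Test compound added, then 5-HT (final 1 nM) 15 min later.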

[8] = target: 5-hydroxytryptamine receptor 2A (Homo sapiens, UniProt P28223); experiment: Agonist activity at 5HT2A receptor (unknown origin) expressed in HEK293 cells co-expressing Gq assessed as induction of calcium mobilization measured at 1 sec interval for 60 secs by Fluo-4 calcium dye based FLIPR assay; type: cell-based; conditions: hek293, 1 min
Sequence of 5-hydroxytryptamine receptor 2A (P28223 whole entry): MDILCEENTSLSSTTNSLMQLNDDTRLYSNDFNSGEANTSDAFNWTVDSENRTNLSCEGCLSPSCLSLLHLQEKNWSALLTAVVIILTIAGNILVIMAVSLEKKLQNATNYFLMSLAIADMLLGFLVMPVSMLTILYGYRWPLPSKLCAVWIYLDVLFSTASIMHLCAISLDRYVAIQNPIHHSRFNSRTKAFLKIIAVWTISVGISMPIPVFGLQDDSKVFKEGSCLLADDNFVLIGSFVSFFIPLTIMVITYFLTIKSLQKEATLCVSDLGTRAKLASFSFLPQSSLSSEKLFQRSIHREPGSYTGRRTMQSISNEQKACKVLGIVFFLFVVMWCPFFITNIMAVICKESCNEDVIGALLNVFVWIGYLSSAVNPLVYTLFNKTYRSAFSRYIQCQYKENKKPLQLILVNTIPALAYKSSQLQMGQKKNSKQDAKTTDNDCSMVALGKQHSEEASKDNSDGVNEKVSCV

[9] = target: 5-hydroxytryptamine receptor 2B (Homo sapiens, UniProt P41595); experiment: Agonist activity at 5HT2B receptor (unknown origin) expressed in HEK293 cells co-expressing Gq assessed as induction of calcium mobilization measured at 1 sec interval for 60 secs by Fluo-4 calcium dye based FLIPR assay; type: cell-based; conditions: hek293, 1 min
Sequence of 5-hydroxytryptamine receptor 2B (P41595 whole entry): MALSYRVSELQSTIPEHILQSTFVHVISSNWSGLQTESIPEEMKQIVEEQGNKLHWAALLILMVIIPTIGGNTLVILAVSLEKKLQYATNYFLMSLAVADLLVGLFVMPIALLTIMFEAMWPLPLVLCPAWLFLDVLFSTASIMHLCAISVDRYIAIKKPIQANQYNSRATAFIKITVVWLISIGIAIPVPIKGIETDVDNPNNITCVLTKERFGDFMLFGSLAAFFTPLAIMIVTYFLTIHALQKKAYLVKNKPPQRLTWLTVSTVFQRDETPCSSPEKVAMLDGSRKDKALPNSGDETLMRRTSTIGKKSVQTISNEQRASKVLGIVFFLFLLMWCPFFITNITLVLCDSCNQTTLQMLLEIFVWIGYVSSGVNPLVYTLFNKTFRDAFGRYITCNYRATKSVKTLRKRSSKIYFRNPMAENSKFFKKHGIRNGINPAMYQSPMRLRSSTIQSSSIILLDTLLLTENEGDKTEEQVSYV

[10] = Half life in ICR mouse at 5 mg/kg, iv by LC-MS/MS analysis; type: ADME, organism-based; conditions: in vivo; how it was run: as §1
[11] = AUC (0 to t) in ICR mouse at 5 mg/kg, iv by LC-MS/MS analysis; type: ADME, organism-based; conditions: in vivo; how it was run: as §1
[12] = Clearance in ICR mouse at 5 mg/kg, iv by LC-MS/MS analysis; type: ADME, organism-based; conditions: in vivo; how it was run: as §1
[13] = MRT in ICR mouse at 5 mg/kg, iv by LC-MS/MS analysis; type: ADME, organism-based; conditions: in vivo; how it was run: as §1
[14] = Volume of distribution at steady state in ICR mouse at 5 mg/kg, iv by LC-MS/MS analysis; type: ADME, organism-based; conditions: in vivo, read-out: Vdss; how it was run: as §1
[15] = Drug level in ICR mouse brain at 5 mg/kg, iv measured after 0.5 hrs by LC-MS/MS analysis; type: ADME, organism-based
How it was run: (§2)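 Male ICR mice (6-8 weeks, ~25 g) received compound in saline, 5 mg/kg iv or 10 mg/kg po. Brains collected at 0.5 and 2.0 h, saline-washed, weighed, homogenized in cold 50% methanol (1 g:3 mL). Plasma prepared from orbital blood. Samples held at -80 °C; LC-MS/MS quantitation. Brain/plasma ratio calculated from the two concentrations.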

[16] = Drug level in ICR mouse plasma at 5 mg/kg, iv measured after 0.5 hrs by LC-MS/MS analysis; type: ADME, organism-based; how it was run: as §2
[17] = Ratio of drug level in ICR mouse brain to plasma at 5 mg/kg, iv measured after 0.5 hrs by LC-MS/MS analysis; type: ADME, organism-based; conditions: read-out: BPR; how it was run: as §2
[18] = Drug level in ICR mouse brain at 5 mg/kg, iv measured after 2 hrs by LC-MS/MS analysis; type: ADME, organism-based; how it was run: as §2
[19] = Drug level in ICR mouse plasma at 5 mg/kg, iv measured after 2 hrs by LC-MS/MS analysis; type: ADME, organism-based; how it was run: as §2
[20] = Ratio of drug level in ICR mouse brain to plasma at 5 mg/kg, iv measured after 2 hrs by LC-MS/MS analysis; type: ADME, organism-based; conditions: read-out: BPR; how it was run: as §2
[21] = Tmax in ICR mouse at 10 mg/kg, po by LC-MS/MS analysis; type: ADME, organism-based; conditions: in vivo; how it was run: as §1
[22] = Half life in ICR mouse at 10 mg/kg, po by LC-MS/MS analysis; type: ADME, organism-based; conditions: in vivo; how it was run: as §1
[23] = AUC (0 to t) in ICR mouse at 10 mg/kg, po by LC-MS/MS analysis; type: ADME, organism-based; conditions: in vivo; how it was run: as §1
[24] = MRT in ICR mouse at 10 mg/kg, po by LC-MS/MS analysis; type: ADME, organism-based; conditions: in vivo; how it was run: as §1
[25] = Oral bioavailability in ICR mouse at 10 mg/kg by LC-MS/MS analysis; type: ADME, organism-based; conditions: in vivo; how it was run: as §1
[26] = Drug level in ICR mouse brain at 10 mg/kg, po measured after 0.5 hrs by LC-MS/MS analysis; type: ADME, organism-based; how it was run: as §2
[27] = Drug level in ICR mouse plasma at 10 mg/kg, po measured after 0.5 hrs by LC-MS/MS analysis; type: ADME, organism-based; how it was run: as §2
[28] = Ratio of drug level in ICR mouse brain to plasma at 10 mg/kg, po measured after 0.5 hrs by LC-MS/MS analysis; type: ADME, organism-based; conditions: read-out: BPR; how it was run: as §2
[29] = Drug level in ICR mouse brain at 10 mg/kg, po measured after 2 hrs by LC-MS/MS analysis; type: ADME, organism-based; how it was run: as §2
[30] = Drug level in ICR mouse plasma at 10 mg/kg, po measured after 2 hrs by LC-MS/MS analysis; type: ADME, organism-based; how it was run: as §2
[31] = Ratio of drug level in ICR mouse brain to plasma at 10 mg/kg, po measured after 2 hrs by LC-MS/MS analysis; type: ADME, organism-based; conditions: read-out: BPR; how it was run: as §2

Row | Structure (SMILES) | Cmax [1] [ng/mL] | Ki [2] [nM] | Ki [3] [nM] | Ki [4] [nM] | Ki [5] [nM] | Ki [6] [nM] | IC50 [7] [nM] | Activity [8] | Activity [9] | half-life [10] [h] | AUC(0-t) [11] [ng·h/mL] | clearance [12] [mL/min/kg] | MRT [13] [h] | Vd [14] [L/kg] | concentration at 0.5 h [15] [ng/mL] | concentration at 0.5 h [16] [ng/mL] | Kp at 0.5 h [17] | concentration at 2 h [18] [ng/mL] | concentration at 2 h [19] [ng/mL] | Kp at 2 h [20] | also measured
1 | CCCN(CCCCNC(=O)c1ccc(-c2ccccn2)cc1)C[C@@H]1C[C@H]1c1cc(F)ccc1OC.Cl | 43.2 | 4900 | 1350 | 575 | > 5000 | 1120 | 14500 | Active | Not Active | 0.437 | 660 | 126 | 0.415 | 3.13 | 530 | 446 | 1.19 | 19.4 | 12.7 | 1.53 | Tmax [21]: 0.25 h; half-life [22]: 2.64 h; AUC(0-t) [23]: 49.5 ng·h/mL; MRT [24]: 3.72 h; bioavailability [25]: 3.8%; concentration at 0.5 h [26]: 8.21 ng/mL; concentration at 0.5 h [27]: 16.8 ng/mL; Kp at 0.5 h [28]: 0.49; concentration at 2 h [29]: 6.57 ng/mL; concentration at 2 h [30]: 8.4 ng/mL; Kp at 2 h [31]: 0.79
2 | CCCN(CCCCNC(=O)c1cc2ccccc2[nH]1)C[C@@H]1C[C@H]1c1cccc(Cl)c1Cl.Cl | 63.9 | 1380 | 537 | 1050 | > 5000 | 513 | > 30000 | Active | Not Active | 3.12 | 629 | 117 | 3.4 | 23.8 | 833 | 215 | 3.88 | 543 | 94.8 | 5.72 | Tmax [21]: 1 h; half-life [22]: 4.11 h; AUC(0-t) [23]: 428 ng·h/mL; MRT [24]: 6 h; bioavailability [25]: 34.1%; concentration at 0.5 h [26]: 51.3 ng/mL; concentration at 0.5 h [27]: 35.5 ng/mL; Kp at 0.5 h [28]: 1.45; concentration at 2 h [29]: 160 ng/mL; concentration at 2 h [30]: 67.7 ng/mL; Kp at 2 h [31]: 2.36
